Measured values published in ChEMBL document CHEMBL4321879, “Novel Class of Colony-Stimulating Factor 1 Receptor Kinase Inhibitors Based on an o-Aminopyridyl Alkynyl Scaffold as Potential Treatment for Inflammatory Disorders” (J Med Chem, 2020).

Experiments:
[1] = target: Epidermal growth factor receptor (Homo sapiens) (UniProt P00533); test: Inhibition of recombinant human N-terminal GST-tagged EGFR (696 to end residues) expressed in baculovirus infected Sf21 insect cells at 1000 nM using poly (Glu, Tyr)4:1 as substrate measured after 1 hr by ELISA relative to control
In short: (§1)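 Recombinant kinase was incubated with compound in reaction buffer containing 5 μM ATP, in wells precoated with poly(Glu,Tyr) 4:1, for 1 h at 37 °C. Phosphorylation was detected by ELISA.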

[2] = target: c-KIT (Homo sapiens, UniProt P10721); test: Inhibition of recombinant human N-terminal GST-tagged c-KIT (544 to end residues) expressed in baculovirus infected Sf21 insect cells at 100 nM using poly (Glu, Tyr)4:1 as substrate measured after 1 hr by ELISA relative to control; conditions: probe poly (Glu, Tyr)4:1; in short: as §1
[3] = target: Fibroblast growth factor receptor 4 (Homo sapiens, UniProt P22455); test: Inhibition of recombinant human N-terminal His6-tagged FGFR4 (442 to 755 residues) expressed in baculovirus infected Sf21 insect cells at 100 nM using poly (Glu, Tyr)4:1 as substrate measured after 1 hr by ELISA relative to control; in short: as §1
[4] = target: Focal adhesion kinase 1 (Homo sapiens) (UniProt Q05397); test: Inhibition of recombinant human N-terminal His6-tagged FAK (411 to 686 residues) expressed in baculovirus infected Sf21 insect cells at 100 nM using poly (Glu, Tyr)4:1 as substrate measured after 1 hr by ELISA relative to control; in short: as §1
Sequence of Focal adhesion kinase 1 (Homo sapiens) (Q05397 2-1052 limits assumed): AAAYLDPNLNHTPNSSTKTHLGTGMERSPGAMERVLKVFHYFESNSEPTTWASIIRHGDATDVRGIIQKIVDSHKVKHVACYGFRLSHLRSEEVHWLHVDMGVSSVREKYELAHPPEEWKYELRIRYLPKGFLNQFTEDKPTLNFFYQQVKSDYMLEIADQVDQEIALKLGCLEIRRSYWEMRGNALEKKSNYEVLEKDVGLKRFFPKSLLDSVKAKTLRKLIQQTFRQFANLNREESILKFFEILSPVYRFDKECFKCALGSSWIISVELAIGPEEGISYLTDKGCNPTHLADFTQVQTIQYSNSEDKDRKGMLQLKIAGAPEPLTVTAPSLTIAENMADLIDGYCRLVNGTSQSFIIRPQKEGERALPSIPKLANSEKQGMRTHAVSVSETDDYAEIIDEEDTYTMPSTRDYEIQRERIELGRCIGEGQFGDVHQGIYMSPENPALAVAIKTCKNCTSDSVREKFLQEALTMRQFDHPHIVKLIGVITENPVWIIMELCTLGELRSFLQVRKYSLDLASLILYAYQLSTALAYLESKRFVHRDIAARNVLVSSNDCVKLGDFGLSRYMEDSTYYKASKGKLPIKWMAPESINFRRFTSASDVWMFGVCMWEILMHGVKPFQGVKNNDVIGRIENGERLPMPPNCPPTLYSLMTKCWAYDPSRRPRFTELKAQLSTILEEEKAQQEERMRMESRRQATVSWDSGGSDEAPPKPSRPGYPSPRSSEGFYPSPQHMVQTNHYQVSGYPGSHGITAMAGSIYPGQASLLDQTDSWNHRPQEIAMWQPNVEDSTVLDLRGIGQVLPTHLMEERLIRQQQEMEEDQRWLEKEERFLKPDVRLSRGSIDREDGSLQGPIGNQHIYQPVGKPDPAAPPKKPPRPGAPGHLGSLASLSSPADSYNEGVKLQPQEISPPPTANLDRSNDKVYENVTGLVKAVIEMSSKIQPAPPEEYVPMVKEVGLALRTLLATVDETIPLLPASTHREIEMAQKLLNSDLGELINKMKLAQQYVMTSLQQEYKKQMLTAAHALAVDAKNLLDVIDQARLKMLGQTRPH

Sequence of Epidermal growth factor receptor (Homo sapiens) (P00533 whole entry): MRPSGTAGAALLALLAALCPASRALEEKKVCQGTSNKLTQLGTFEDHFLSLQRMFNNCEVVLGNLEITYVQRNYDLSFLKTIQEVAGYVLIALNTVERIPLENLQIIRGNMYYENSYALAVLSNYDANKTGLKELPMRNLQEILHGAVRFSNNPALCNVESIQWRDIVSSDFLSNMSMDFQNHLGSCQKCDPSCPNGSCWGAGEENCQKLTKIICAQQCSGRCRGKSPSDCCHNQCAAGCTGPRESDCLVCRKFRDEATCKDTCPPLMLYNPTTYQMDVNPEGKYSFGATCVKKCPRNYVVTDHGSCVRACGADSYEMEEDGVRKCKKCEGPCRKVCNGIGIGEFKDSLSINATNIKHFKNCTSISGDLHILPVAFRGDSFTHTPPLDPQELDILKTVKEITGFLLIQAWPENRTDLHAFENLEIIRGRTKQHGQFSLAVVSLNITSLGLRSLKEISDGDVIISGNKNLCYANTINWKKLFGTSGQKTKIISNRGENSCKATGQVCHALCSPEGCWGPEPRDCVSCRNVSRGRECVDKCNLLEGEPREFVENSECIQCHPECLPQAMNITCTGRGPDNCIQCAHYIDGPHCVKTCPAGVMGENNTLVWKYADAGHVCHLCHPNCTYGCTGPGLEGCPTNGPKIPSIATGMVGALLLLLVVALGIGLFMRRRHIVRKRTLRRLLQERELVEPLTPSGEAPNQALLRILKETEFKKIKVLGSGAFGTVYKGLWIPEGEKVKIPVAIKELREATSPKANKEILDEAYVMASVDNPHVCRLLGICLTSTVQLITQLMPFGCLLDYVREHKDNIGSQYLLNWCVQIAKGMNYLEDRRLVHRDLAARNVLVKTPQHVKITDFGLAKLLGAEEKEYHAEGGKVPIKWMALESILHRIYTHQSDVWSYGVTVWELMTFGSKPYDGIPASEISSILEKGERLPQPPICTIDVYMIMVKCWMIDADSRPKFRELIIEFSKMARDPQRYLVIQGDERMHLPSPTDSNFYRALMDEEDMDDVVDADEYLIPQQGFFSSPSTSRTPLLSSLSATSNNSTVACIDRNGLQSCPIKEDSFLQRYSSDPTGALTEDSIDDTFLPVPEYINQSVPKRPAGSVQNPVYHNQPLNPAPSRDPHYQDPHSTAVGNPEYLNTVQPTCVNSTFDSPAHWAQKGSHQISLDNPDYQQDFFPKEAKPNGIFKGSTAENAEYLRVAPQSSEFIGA
Sequence of c-KIT (P10721 whole entry, the tested form may be a part): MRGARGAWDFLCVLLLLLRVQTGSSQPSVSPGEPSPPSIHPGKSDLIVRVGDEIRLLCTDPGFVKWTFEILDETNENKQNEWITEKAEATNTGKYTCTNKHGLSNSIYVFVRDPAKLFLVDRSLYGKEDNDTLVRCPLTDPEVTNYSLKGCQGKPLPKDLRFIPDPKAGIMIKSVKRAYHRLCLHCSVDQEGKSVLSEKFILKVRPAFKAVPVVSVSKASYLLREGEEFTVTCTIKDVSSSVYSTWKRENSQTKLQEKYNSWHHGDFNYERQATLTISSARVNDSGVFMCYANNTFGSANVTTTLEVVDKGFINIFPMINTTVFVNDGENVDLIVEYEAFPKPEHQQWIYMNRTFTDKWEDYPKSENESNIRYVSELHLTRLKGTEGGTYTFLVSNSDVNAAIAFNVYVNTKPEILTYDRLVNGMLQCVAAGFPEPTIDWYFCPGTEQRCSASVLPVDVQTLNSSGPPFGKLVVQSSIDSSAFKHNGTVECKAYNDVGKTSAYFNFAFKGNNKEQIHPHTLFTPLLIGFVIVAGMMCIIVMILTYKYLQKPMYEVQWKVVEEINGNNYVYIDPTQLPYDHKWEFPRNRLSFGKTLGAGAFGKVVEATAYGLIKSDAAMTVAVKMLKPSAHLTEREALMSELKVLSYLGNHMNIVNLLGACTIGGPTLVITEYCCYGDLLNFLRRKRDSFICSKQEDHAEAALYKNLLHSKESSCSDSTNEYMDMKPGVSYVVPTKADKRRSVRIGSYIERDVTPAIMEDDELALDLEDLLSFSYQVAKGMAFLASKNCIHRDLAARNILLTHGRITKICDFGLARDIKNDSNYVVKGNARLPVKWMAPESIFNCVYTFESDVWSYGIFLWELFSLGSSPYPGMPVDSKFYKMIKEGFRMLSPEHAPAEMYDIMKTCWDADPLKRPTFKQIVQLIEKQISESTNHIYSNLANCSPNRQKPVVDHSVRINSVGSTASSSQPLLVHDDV
Sequence of Fibroblast growth factor receptor 4 (P22455 22-802 limits assumed): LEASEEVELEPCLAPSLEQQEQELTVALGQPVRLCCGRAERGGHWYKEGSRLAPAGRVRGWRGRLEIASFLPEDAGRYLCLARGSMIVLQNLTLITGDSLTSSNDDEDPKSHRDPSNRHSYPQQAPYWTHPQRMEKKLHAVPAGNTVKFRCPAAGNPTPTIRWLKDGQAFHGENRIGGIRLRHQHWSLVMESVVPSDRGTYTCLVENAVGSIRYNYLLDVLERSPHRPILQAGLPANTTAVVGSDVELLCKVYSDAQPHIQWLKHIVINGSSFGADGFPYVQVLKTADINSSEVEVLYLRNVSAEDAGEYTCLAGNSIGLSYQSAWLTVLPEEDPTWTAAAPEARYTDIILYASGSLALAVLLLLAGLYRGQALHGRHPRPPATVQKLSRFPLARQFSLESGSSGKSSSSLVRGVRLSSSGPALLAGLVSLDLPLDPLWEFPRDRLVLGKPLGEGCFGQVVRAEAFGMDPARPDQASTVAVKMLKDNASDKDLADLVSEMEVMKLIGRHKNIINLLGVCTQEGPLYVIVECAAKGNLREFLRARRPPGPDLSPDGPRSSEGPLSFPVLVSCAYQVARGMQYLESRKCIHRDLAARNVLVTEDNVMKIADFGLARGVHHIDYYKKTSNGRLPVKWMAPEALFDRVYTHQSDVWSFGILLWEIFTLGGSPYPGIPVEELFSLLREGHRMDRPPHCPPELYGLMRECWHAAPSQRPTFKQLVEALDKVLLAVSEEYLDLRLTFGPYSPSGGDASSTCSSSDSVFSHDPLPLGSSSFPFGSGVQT

Q: How did the inhibition [1] turn out when `Cc1ccc(C(=O)Nc2ccc(Cl)cc2)cc1C#Cc1cc(-c2cnn(C)c2)cnc1N` was run?
A: The inhibition was 0%.

Q: What about the inhibition at 1 h, 0.1 µM [2] of the same compound?
A: Its inhibition at 1 h, 0.1 µM is 100%.

Q: And the inhibition [3]?
A: The inhibition was 0%.

Q: What about the inhibition [4] of the same compound?
A: The inhibition was 14.7%.
